Source: PubChem
TAAR1 antag – human TAAR1 antagonists, primary screen, Fluo-8 calcium fluorescence, CHO RD-HGA16 cells. inhibition, % at 3 µM. AID 624466, 2012. Trace amine-associated receptor 1 (Homo sapiens), Q96RJ0. antagonist. 360,000 compounds, 1.5% hits;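 active = inhibition above a per-plate cutoff, the mean inhibition of test compounds on that plate plus 3 SD, cut at about 49% in these data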
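Test system – hTAAR1-expressing CHO RD-HGA16 cells, Gα16-coupled · Reagent – β-PEA at EC80 concentration, post-compound challenge · Compound dosing – 3 µM, single point · Timing – 140 s kinetic read after compound, 140 s after agonist · Detection – Fluo-8 intracellular calcium dye fluorescence, real-time kinetic reads · Control set – DMSO and EC80 PEA controls · Repeats – n of 1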
CHRM1 PAM – human M1 muscarinic receptor positive allosteric modulators, primary screen, CHO-K1 cells, Fluo-8 calcium fluorescence, 1536-well | Muscarinic acetylcholine receptor M1 (Homo sapiens), P11229 | CHO-K1 hM1, ACh EC20; 0% = ACh EC20, 100% = maximal ACh | activation, % at 3 µM | 360,000 compounds, 0.088% hits | AID 588819, 2011; in the data active = activation above about 19%, passing the limit was not always enough
Target sequence (P11229 whole entry, looked up): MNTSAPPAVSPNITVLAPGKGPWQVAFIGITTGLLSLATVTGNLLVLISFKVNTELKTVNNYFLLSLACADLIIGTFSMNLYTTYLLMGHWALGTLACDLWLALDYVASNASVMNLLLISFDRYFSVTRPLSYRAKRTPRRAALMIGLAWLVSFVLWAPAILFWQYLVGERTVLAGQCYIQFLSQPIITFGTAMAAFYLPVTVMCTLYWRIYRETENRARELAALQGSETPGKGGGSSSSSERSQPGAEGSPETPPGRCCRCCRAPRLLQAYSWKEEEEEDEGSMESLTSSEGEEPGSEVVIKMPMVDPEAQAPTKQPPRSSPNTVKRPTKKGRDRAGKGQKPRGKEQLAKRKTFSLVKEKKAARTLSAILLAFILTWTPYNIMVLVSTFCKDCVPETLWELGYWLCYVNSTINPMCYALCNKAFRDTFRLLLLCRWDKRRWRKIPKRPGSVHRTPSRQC
m5-HT2A agonist – mouse Htr2a agonists via beta-arrestin recruitment, primary screen, cell-based, luminescence | CHO-K1 mHTR2A beta-arrestin complementation; percent of 30 µM serotonin response | activation, % at 7.6 µM | 360,000 compounds, 0.66% hits | AID 624169, 2012;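 active = activation above a run cutoff, the mean activation of all tested compounds plus 3 SD, cut at about 14% in these data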
TAAR1 agonist – human TAAR1 agonists, primary screen, Fluo-8 calcium fluorescence, CHO RD-HGA16 cells; Trace amine-associated receptor 1 (Homo sapiens), Q96RJ0; vehicle wells 0%, saturating PEA agonist 100%; activation, % at 3 µM; 360,000 compounds, 0.99% hits;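 active = activation above the mean activation of all test compounds in the run plus 3 SD, cut at about 38% in these data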
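Test system: RD-HGA16 (CHO) cells co-expressing Gα16 and hTAAR1; dosing: one-point dosing at 3 µM (nominal); timing: 17-24 h seeding, 75 min 37 °C dye, 30 min RT; signal: kinetic Fluo-8 calcium fluorescence; read-out basis: % activation relative to PEA EC100 response; controls: DMSO and PEA EC100; replicates: n 1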
M1 ag – human M1 muscarinic receptor agonists, primary screen, Fluo-8 calcium fluorescence, CHO-K1 cells, HTS. Muscarinic acetylcholine receptor M1 (Homo sapiens), P11229. CHO-K1 hM1, agonist mode; 0% DMSO, 100% acetylcholine EC100. activation, % at 3 µM. 360,000 compounds, 0.33% hits. AID 588814, 2011;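 active = activation above the run's mean compound activation plus 3 SD, cut at about 16% in these data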;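 note: peak over basal fluorescence ratio within a 140 s kinetic read after compound addition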
CHRM1 antagonist – human M1 muscarinic receptor antagonists, primary screen, CHO-K1 cells, Fluo-8 calcium fluorescence, 1536-well. Muscarinic acetylcholine receptor M1 (Homo sapiens), P11229. inhibition, % at 3 µM. CHO-K1 hM1, ACh EC80 antagonist. 360,000 compounds, 1.3% hits;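 active = percent inhibition above its own plate's cutoff, namely the mean of that plate's compound wells plus 3 SD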;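 note: peak over basal fluorescence ratio during 140 s after agonist addition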
Of the large screens only hits and unclear results are named; the others gave an inactive call. Sampled rows, rich in hits. Any-hit rate of the full collection: about 3.9%.

CCOC(=O)C1CCCN(C(=S)Nc2cccc(Cl)c2)C1 (stereo not drawn)	M1 ag 74.0, CHRM1 antagonist 62.4
Cc1cc(/C=C(/C#N)c2cccc(F)c2)c(C)n1-c1cccnc1	CHRM1 antagonist 34
NC(Cc1ccc(F)cc1)c1csc(Nc2ccc(C(=O)c3ccccc3)cc2)n1 (stereo not drawn)	TAAR1 antag 53, TAAR1 agonist 52
O=C(CCSc1nnc(-c2ccco2)o1)Nc1ccc(Cl)cc1	TAAR1 agonist 41
COCCOC(=O)c1c(C)n(C)c2ccc(OC(=O)c3c(OC)cccc3OC)cc12	TAAR1 antag 49
CCOC(=O)N1CCN(C(=O)c2ccc(NS(=O)(=O)c3ccc(C)cc3)cc2)CC1	none
CCCN(C(=O)Cc1ccc(S(=O)(=O)N2CCOCC2)s1)c1c(N)n(Cc2ccccc2)c(=O)[nH]c1=O	none
COC(=O)C1=C(C)N(C)C(=NCc2ccc3c(c2)OCO3)NC1c1cccc(C(F)(F)F)c1 (stereo not drawn)	none (no result: CHRM1 PAM, m5-HT2A agonist, M1 ag, CHRM1 antagonist)
Cc1nn(Cc2ccccc2)c(Cl)c1C(=O)OCc1nnc(-c2ccccc2)o1	TAAR1 antag 51
CCOC(=O)Cc1csc(NC(=O)c2sc3nc4c(C)cc(C)cc4cc3c2N)n1	CHRM1 antagonist 32.4
CC(=O)Nc1cc(-c2ccccc2)cn2c(-c3ccc(F)cc3)cnc12	TAAR1 antag 49
NC(=O)C[N+]1(CC#CC(O)(c2ccccc2)c2ccccc2)CCCC1	CHRM1 antagonist 92
CC(CC12CC3CC(CC(C3)C1)C2)NCc1ccccc1O (stereo not drawn)	TAAR1 agonist 39
CCn1nnnc1SCC(=O)Nc1cc(C)on1	none
FC(F)(F)c1nc(-c2ccncc2)ncc1-c1nnnn1-c1ccccc1	none
O=C(c1cn(-c2ccccc2)nc1-c1cccs1)N1CCOCC1	none
CCOC(=O)/C(=C/C=C1\Sc2ccccc2N1CC)C(C)=O	M1 ag 19 (no result: TAAR1 antag, TAAR1 agonist)
CC(OC(=O)Cn1[nH]c(=O)c2ccccc2c1=O)C(=O)c1ccccc1 (stereo not drawn)	none
O=C(NC1CCCCC1)C1COc2ccccc2O1 (stereo not drawn)	CHRM1 antagonist 45.9
Nc1c(C(=O)CSc2n[nH]c(-c3ccccc3Br)n2)c(=O)[nH]c(=O)n1C1CC1	none
Cc1ccc(NC(=O)COc2ccc3c(c2)OCO3)c(Cl)c1	CHRM1 PAM 27.0
Cc1ccc(C)c(C(=O)CCC(=O)Nc2ccc(F)cc2)c1	none
COc1ccccc1N(C(=O)CN1C(=O)c2ccccc2S1(=O)=O)C(C(=O)NCC1CCCO1)c1ccc(F)cc1 (stereo not drawn)	none
Cc1cc(C)c(C)c(C(=O)C(=O)c2ccccc2)c1	none
CC(C)CCN1C(Nc2ccccc2)=NC[C@@H]1Cc1ccccc1	none
Cc1c(Cl)cccc1-n1cnc(=O)c2ccccc21	none
CCC1CCCCN1S(=O)(=O)c1ccc(-n2cnnn2)c(C)c1 (stereo not drawn)	none
CC(C)c1cn(C2OC(COC(=O)c3ccccc3)C(OC(=O)c3ccccc3)C2OC(=O)c2ccccc2)c(=O)[nH]c1=O (stereo not drawn)	none
CCOC(=O)[C@@H]1[C@H]2COc3ccccc3[C@H]2N2C(=O)N(c3ccc(C(F)(F)F)cc3)C(=O)[C@]12C	CHRM1 antagonist 34
COC(=O)C1=C(CCc2ccccc2)NC(=O)NC1c1ccc(Br)cc1 (stereo not drawn)	none
COc1ccc(S(=O)(=O)N2CCN(C(=O)C3COc4ccccc4O3)CC2)cc1 (stereo not drawn)	CHRM1 antagonist 89.0
CCOC(=O)[C@@H]1[C@H]2COc3ccc(Br)cc3[C@@H]2N2C(=O)N(c3ccc(C(F)(F)F)cc3)C(=O)[C@]12C	none
CCc1ccc(NC(=O)C(C)OC(=O)/C=C/c2ccc(O)c(OC)c2)cc1 (stereo not drawn)	TAAR1 antag 82, TAAR1 agonist 111, M1 ag 34
O=C(N[C@H](Cc1ccccc1)C(=O)NCc1cccc2ccccc12)[C@H]1O[C@@H](n2ccc(=O)[nH]c2=O)[C@H](O)[C@@H]1O	none (no result: CHRM1 PAM, m5-HT2A agonist, M1 ag, CHRM1 antagonist)
CC1CN(S(=O)(=O)c2cc(C(=O)NCc3ccncc3)ccc2Cl)CC(C)O1 (stereo not drawn)	none
Cc1nn(C(=O)c2nn(C)cc2[N+](=O)[O-])c(C)c1Cl	none
Cc1ccccc1N(C(=O)CNC(=O)c1ccco1)C(C(=O)NC1CCCC1)c1ccncc1 (stereo not drawn)	none
CS(=O)(=O)N(CC(=O)NC1CCCC1)c1ccc2c(c1)OCCO2	CHRM1 antagonist 35
O=[N+]([O-])c1cccc(-c2ccn[nH]2)c1	CHRM1 PAM 30.6
CC1=CC(C)(C)N(C(=O)CNC2CCCC2)c2cc(C)ccc21	CHRM1 antagonist 99
O=[N+]([O-])c1cccc(-c2nc(-c3cccs3)c(-c3cccs3)[nH]2)c1	TAAR1 antag 58
COc1ccc(S(=O)(=O)N(C)C[C@@H]2OCc3cnnn3CCCC(=O)N([C@@H](C)CO)C[C@@H]2C)cc1	CHRM1 PAM 28.5
CC1CC(C)CN(C(=O)c2ccc3ncsc3c2)C1 (stereo not drawn)	none
CCOc1cc(NCc2ccccc2)c2ncn(C(C)C)c2c1	TAAR1 agonist 44
O=C(O)c1ccccc1Nc1ccc([N+](=O)[O-])c2nonc12	none (no result: TAAR1 antag, TAAR1 agonist)
CCc1nn(CC(=O)NCCCN2CCc3ccccc3C2)c(=O)c2cc3sccc3n12	CHRM1 antagonist 43.7
COc1cccc(CC(NC(C)=O)C(=O)NC2CCN(C(=O)c3ccc(Cl)cc3)CC2)c1OC (stereo not drawn)	CHRM1 PAM 29.5
CC(=O)c1ccc(Oc2ccc(C(C)=O)cc2)cc1	none
COc1ccc(C2=Nn3c(nnc3-c3ccccc3F)SC2)cc1OC1CCCC1	TAAR1 antag 65.9
COc1ccc2c(c1)OC[C@H]1[C@H]2N2C(=O)c3ccccc3NC(=O)[C@@]2(C)[C@H]1c1ccccc1	CHRM1 antagonist 75.4
CC(C)(C)c1ccc(-c2cn(-c3ccc(Br)cc3)c3[n+]2CCCS3)cc1	CHRM1 antagonist 79.4
CCC(Oc1ccccc1)C(=O)Nc1ccc(S(=O)(=O)Nc2ncccn2)cc1 (stereo not drawn)	none
